Experimental data collected from several papers.
Target: Ephrin type-A receptor 6 (EPHA6, Homo sapiens, UniProt Q9UF33)
Residues used in one study (Q9UF33 23-1036): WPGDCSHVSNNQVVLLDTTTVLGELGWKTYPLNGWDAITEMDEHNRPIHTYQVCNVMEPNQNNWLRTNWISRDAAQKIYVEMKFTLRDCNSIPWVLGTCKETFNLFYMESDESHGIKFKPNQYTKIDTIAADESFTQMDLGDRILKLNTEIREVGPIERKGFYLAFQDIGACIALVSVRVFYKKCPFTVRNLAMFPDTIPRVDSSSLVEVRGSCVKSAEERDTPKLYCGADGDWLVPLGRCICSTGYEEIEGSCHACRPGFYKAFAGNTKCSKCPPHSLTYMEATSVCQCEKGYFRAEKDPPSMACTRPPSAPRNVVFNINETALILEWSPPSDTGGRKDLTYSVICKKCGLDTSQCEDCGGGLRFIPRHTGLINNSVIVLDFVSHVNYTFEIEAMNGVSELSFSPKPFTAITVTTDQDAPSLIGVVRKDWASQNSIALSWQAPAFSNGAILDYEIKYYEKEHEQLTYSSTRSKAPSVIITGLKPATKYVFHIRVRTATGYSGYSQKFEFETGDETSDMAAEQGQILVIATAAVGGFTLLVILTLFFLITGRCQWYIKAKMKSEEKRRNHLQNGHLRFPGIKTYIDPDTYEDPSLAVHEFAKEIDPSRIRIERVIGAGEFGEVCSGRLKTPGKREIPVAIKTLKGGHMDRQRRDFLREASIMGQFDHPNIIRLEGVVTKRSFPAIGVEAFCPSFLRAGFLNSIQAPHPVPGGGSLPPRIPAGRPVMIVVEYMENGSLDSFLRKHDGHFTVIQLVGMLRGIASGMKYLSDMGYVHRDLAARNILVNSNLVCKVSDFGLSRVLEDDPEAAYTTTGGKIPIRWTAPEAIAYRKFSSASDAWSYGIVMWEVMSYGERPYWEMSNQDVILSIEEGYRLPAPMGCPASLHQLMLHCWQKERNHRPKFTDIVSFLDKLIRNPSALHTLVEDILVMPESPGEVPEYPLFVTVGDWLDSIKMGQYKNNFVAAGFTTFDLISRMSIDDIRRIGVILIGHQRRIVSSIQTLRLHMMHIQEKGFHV

Compound	effect on	method	tested at	remaining binding [%]
C[C@H]1CCN(c2nccc(-c3cnn4ncccc34)n2)C1	binding	–	1 µM	100
Cn1nc(C(=O)NCc2ccc(C(=O)O)cc2)cc1-c1ccc2[nH]ccc2c1	cell-free assay	competition with immobilised ligand	0.1 µM	100
F[C@@H]1CCN(c2nccc(-c3cnn4ncccc34)n2)C1	binding	–	1 µM	80
Nc1ncc2c(n1)-c1c([nH]c3ccc(C#CC4CC4)cc13)CCCC2	binding	competition with immobilised ligand	1 µM	100
O=C(c1ccc(Nc2nccc(-c3cc4ccccc4s3)n2)cc1)N1CCC(N2CCCC2)CC1	binding	competition with immobilised ligand	1 µM	99
CNC(=O)[C@@H]1CC[C@@H](n2c(-c3ccc4cnccc4c3)nc3ccc(C(=O)NCc4cccc(C(N)=O)c4)cc32)C1	binding	competition with immobilised ligand	1 µM	100
CN(C)c1ncc(F)c(-c2cnn3ncccc23)n1	binding	–	1 µM	82
C[C@@H](c1ccc(-n2cnc3c(N)ncnc32)cc1)N1CCc2nn(C)c(Cc3ccccc3)c2C1=O	binding	competition with immobilised ligand	0.1 µM	100
CN(C)c1nccc(-c2cnc3ncccn23)n1	binding	–	1 µM	98
CNCc1ccccc1-c1csc([C@H](C)Nc2nc(C)nc3cc(OC)c(OC)cc23)c1	cell-free assay	competition with immobilised ligand	1 µM	100
c1cncc(-c2cccc(Nc3nccc(NC4CCCCC4)n3)c2)c1	binding	competition with immobilised ligand	10 µM	96
COc1cc(-c2cn(C3CCc4c(F)cccc4N(CC(F)(F)F)C3=O)nn2)ccc1-n1cnc(C)c1 (stereo not drawn)	cell-free assay	competition with immobilised ligand	1 µM	100
CC1CCCN1c1nccc(-c2cnn3ncccc23)n1 (stereo not drawn)	binding	–	1 µM	94
O=C(c1ccc(Nc2ncc(Cl)c(-c3ccc(Cl)s3)n2)cc1)N1CCC(N2CCCC2)CC1	binding	competition with immobilised ligand	1 µM	51
CN(c1nccc(-c2cnn3ncccc23)n1)C1CC1	binding	–	1 µM	99
CC(=O)N1CCC(c2ccc(C(=O)NC3=NCCN3)cc2C(F)(F)F)CC1	cell-free assay	competition with immobilised ligand	1 µM	98
CCN1CCN(Cc2ccc(C(=O)Nc3ccc(C)c(Oc4ccc5c(c4)CC(=O)N5)c3)cc2C(F)(F)F)CC1	binding	competition with immobilised ligand	1 µM	100
O=C(Nc1cccnn1)N1CCC(=Cc2cccc(Oc3ccc(C(F)(F)F)cn3)c2)CC1	cell-free assay	competition with immobilised ligand	1 µM	78
O=C(NCCCN1CCOCC1)c1ccc(Nc2nccc(-c3cc4ccccc4s3)n2)cc1	binding	competition with immobilised ligand	1 µM	97
O=C(NCC1CCOCC1)c1n[nH]cc1NC(=O)c1c(F)cccc1F	binding	competition with immobilised ligand	1 µM	100
O=C(N[C@H]1CCCCC/C=C\C2C[C@@]2(C(=O)O)NC(=O)[C@@H]2C[C@@H](Oc3ccncc3)CN2C1=O)OC1CCCC1 (stereo partly drawn)	cell-free assay	competition with immobilised ligand	1 µM	100
